5 molecules from ChEMBL document CHEMBL1152898, “Synthesis and antitumor activity of some new xanthotoxin derivatives” (Eur J Med Chem, 2009) can be followed below.

In experiment [1] the test system is HeLa. The experiment in a line: Antitumor activity against human HeLa cells assessed as cell viability at 10 ug/ml after 72 hrs by MTS assay. Format: functional. The settings on record: read-out: Activity. The method in brief: (§1)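 HeLa or MCF-7 cells were grown in Eagle's MEM with Earle's salts, 2 mM L-glutamine, 1.0 mM pyruvate, 0.1 mM NEAA and 10% FBS. MCF-7 medium also had 0.01 mg/mL insulin. Cells were seeded at 10⁴/well and dosed at 24 h, giving final 5, 10, 50, 100 µg/mL in 2.5% DMSO. After 72 h, MTS was read at 3 h with pre-reagent absorbance subtracted. Triplicates were compared with 2.5% DMSO controls.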
Background: Tetrazolium assays rely on reduction of a dye to a coloured formazan, in cell work by metabolically active cells.

The subject of experiment [2] is HeLa. The experiment in a line: Antitumor activity against human HeLa cells assessed as cell viability at 50 ug/ml after 72 hrs by MTS assay. The class given is functional. The note with it: read-out: Activity. The gist of the method: as §1
Experiment [3] has as its system HeLa. Kind of experiment: Antitumor activity against human HeLa cells after 72 hrs by MTS assay. Format: functional, cell-based. The method in brief:
as §1

Another experiment deals with MCF7. The experiment in a line: Antitumor activity against human MCF7 cells after 72 hrs by MTS assay. The class given is functional, cell-based. The method in brief:
as §1

The subject of experiment [4] is HeLa. Kind of experiment: Antitumor activity against human HeLa cells assessed as cell viability at 100 ug/ml after 72 hrs by MTS assay. Format: functional. The settings on record: read-out: Activity. The method in brief: as §1
For experiment [5], the system named is HeLa. Kind of experiment: Antitumor activity against human HeLa cells assessed as cell viability at 5 ug/ml after 72 hrs by MTS assay. Format: functional. The settings on record: read-out: Activity. The method in brief:
as §1

Converted amounts (≈) assume the structure as drawn. The source made the active and inactive calls. The rule behind the calls is not given here.

One may read the IC50 as the concentration that gives 50% inhibition. As to `CCNC(=S)Nc1c2ccoc2c(OC)c2oc(=O)ccc12`, the viability at 10 µg/mL with HeLa [1] was determined as 70%. Further, in the experiment on HeLa [2], the viability at 50 µg/mL was found to be 35%. The molecule also yielded an IC50 in the experiment with HeLa [3] of 23 µg/mL (≈ 72.2 µM). In addition, in the experiment on MCF7, the outcome was inactive. For the same molecule, in the experiment with HeLa [4], the viability at 100 µg/mL is 41%. The viability at 5 µg/mL in the experiment on HeLa [5] was found to be 101%.

Turning to `COc1c2occc2c(/N=C/c2cccs2)c2ccc(=O)oc12`, the viability at 10 µg/mL in the experiment on HeLa [1] came out at 53%. Besides, in the experiment with HeLa [2], the viability at 50 µg/mL came to 32%. The same molecule came in with an IC50 in the experiment on HeLa [3] of 7.2 µg/mL (≈ 22.1 µM). Moreover, the result in the experiment on MCF7 was inactive. For the same molecule, in the experiment on HeLa [4], the viability at 100 µg/mL was 28%. The viability at 5 µg/mL in the experiment with HeLa [5] came to 70%.

On to `COc1c2occc2c(NC(=S)NCc2ccccc2)c2ccc(=O)oc12`, for which the viability at 10 µg/mL with HeLa [1] amounted to 56%. Also, in the experiment with HeLa [2], the viability at 50 µg/mL was 34%. Further, in the experiment with HeLa [3], half-maximal inhibition (IC50) was put at 7.5 µg/mL (≈ 19.7 µM). The result in the experiment on MCF7 was inactive. Also, the viability at 100 µg/mL in the experiment with HeLa [4] came out at 35%. The viability at 5 µg/mL in the experiment with HeLa [5] is 74%.

Regarding `COc1c2occc2cc2ccc(=O)oc12` [METHOXSALEN], the viability at 10 µg/mL with HeLa [1] is 51%. In the experiment with HeLa [2], the viability at 50 µg/mL was 21%. In the experiment with HeLa [3], this molecule displayed an IC50 of 7.6 µg/mL (≈ 35.2 µM). Besides, the result with MCF7 was inactive. In addition, the viability at 100 µg/mL with HeLa [4] worked out at 16%. In addition, in the experiment with HeLa [5], the viability at 5 µg/mL amounted to 62%.

For `COc1c2occc2c(N2C(=O)CSC2c2ccc(Br)cc2)c2ccc(=O)oc12` (stereo not given), in the experiment with HeLa [1], the viability at 10 µg/mL turned out to be 91%. Also, the viability at 50 µg/mL with HeLa [2] worked out at 26%. This molecule also came in with a concentration for half-maximal inhibition (IC50) in the experiment with HeLa [3] of 40 µg/mL (≈ 84.7 µM). In the experiment with MCF7, the outcome was inactive. In addition, the viability at 100 µg/mL in the experiment with HeLa [4] was 26%. Moreover, in the experiment on HeLa [5], the viability at 5 µg/mL was determined as 82%.
